From the RNAGym collection of RNA variant scans (doi:10.1126/science.aae0568)
Variants at the floor of the assay were thinned out.

B1: tRNA (parent)
chain: GUUCCGUUGGCGUAAUGGUAACGCGUCUCCCUCCUAAGGAGAAGACUGCGGGUUCGAGUCCCGUACGGAACG

Variants of: B1
Experiment: yeast fitness relative to wild type (ratio to wild type); higher = fitter; tRNA-Arg(CCU), competitive growth, 37 C, YPD
In short: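 Changes in genotype frequencies gave Darwinian fitness relative to wild type. Frequencies were read by 100-nucleotide paired-end sequencing of gene amplicons before and after pooled Saccharomyces cerevisiae strains, carrying tRNA-Arg(CCU) gene variants at the native locus, were competed in YPD at 37°C for 24 hours in six replicates. A genotype was kept only with ≥ 100 starting reads, and estimates < 0.5 were set to 0.5.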

Point of comparison: U8A A21G C24A C30A A45U U47C C49A, yeast fitness 0.572. Against it:
- U7G A36C G67A — lower, ≤ 0.5
- U7G A45G A65C C66A — higher, 1.03
- U7G G18C — higher, 0.686
- U7G G38C C60G — lower, ≤ 0.5
- U8A A14U — lower, 0.534
- U7G C30U G38A G50A G68C — lower, ≤ 0.5
- U7G C66A — higher, 0.573
- U7G C66U — higher, 0.893
- U7G A15C A21C U28A G51A C60U C62U — higher, 0.653
- U7G A14G C22U G23A G38A C55A — lower, ≤ 0.5
- U7G A45U C55A — lower, ≤ 0.5
- U8A A37C — higher, 0.679
- U8A A37G — lower, ≤ 0.5
- U7G A14G A20G U35G A43G U59A — lower, ≤ 0.5
- U7G A15G C27A — lower, 0.567
- U7G A21U — higher, 0.717
- U7G A21G — higher, 0.816
- U7G A21C — higher, 0.588
- U7G C61U G63A C66A — lower, ≤ 0.5
- U7G U8A A14G — lower, 0.525
- U7G U26A G63A — lower, ≤ 0.5
- U7G C11G C34U G41A C61A A65C — lower, ≤ 0.5
- U7G C27U C33U G50C U53A A57U A65U — lower, ≤ 0.5
- U7G C46A C61G A69G — lower, ≤ 0.5
- U8A A40G C62A — lower, ≤ 0.5
- U7C U28C — higher, 0.879
- U7C U28A G48C A69U A70U — lower, ≤ 0.5
- U8A A14C C31A G41C G63U U64A — higher, 0.776
- U7G C22A U64C — lower, ≤ 0.5
- U7G C22U C24G A65U C66U — lower, ≤ 0.5
- U7G A43U A65C — higher, 1
- U7G C29G C61U G68A — lower, ≤ 0.5
- U7G C11G C34U G41A G67U — lower, ≤ 0.5
- U8A A21U C55A — lower, ≤ 0.5
- U7G C22U C49G G50C — lower, 0.512
- U7G C11G C34U G41A A57U C66U — lower, ≤ 0.5
- U8A A15C G18C C49U U64A A69U — higher, 0.651
- U7G C11G C34U C49U U59C C62G — lower, ≤ 0.5
- U8A A21G C24A C30A A45U C49A — higher, 0.765
- U7G C11U C60A — lower, ≤ 0.5
- U7G U26G C33G U59A U64C — lower, 0.502
- U7G A15C A45C — lower, 0.565
- U7G A20G A70G — higher, 0.615
- U7G C34A A36U G52A C60A — lower, ≤ 0.5
- U7G G23C C30G A36U C61U — lower, ≤ 0.5
- U7G A42U U53A — lower, ≤ 0.5
- U7G C11G U32A U53G — lower, ≤ 0.5
- U8A A15C — higher, 0.631
- U8A A15G — higher, 0.665
- U8A A15U — higher, 0.587
- U8A A15U C34U U64G — lower, ≤ 0.5
- U8A A21U C27G C30A — lower, ≤ 0.5
- U7G G10A C27U G68A — lower, ≤ 0.5
- U7G C61U C66A — higher, 0.626
- U7G A15C G38C — lower, ≤ 0.5
- U7C U59G C60A G68U — lower, ≤ 0.5
- U7C U54G — lower, 0.535
- U7C U54C — higher, 0.821
- U7G C27G U32C A36G — lower, ≤ 0.5
- U7C U47G G68U — lower, ≤ 0.5
- U7G A15U — higher, 0.592
- U7G A15C — higher, 0.653
- U8A A36G G38C G52C A57U A69U A70G — lower, ≤ 0.5
- U7G G68A — higher, 0.821
- U7G A36G A45U — lower, ≤ 0.5
- U7C U47C U64G G68C — lower, ≤ 0.5
- U7G A37G C49A — lower, ≤ 0.5
- U7G G25C G67A — higher, 0.682
- U7G A21C G51A — lower, ≤ 0.5
- U7G G12C A14C A15G A37C A57U — lower, ≤ 0.5
- U7G A20C A42C — lower, ≤ 0.5
- U7G C22A C61G — lower, ≤ 0.5
- U7C U32C — higher, 0.776
- U7C U32C G58A A70C — lower, ≤ 0.5
- U7G C30A C55A — lower, ≤ 0.5
- U7C U28A G67A — lower, 0.528
- U7G A40U G63A — higher, 0.66
- U7C U64A G68U — lower, ≤ 0.5
- U7G A14G U59A — lower, 0.542
- U7G U28G C34U G38A — lower, ≤ 0.5
- U7G U13A A69U — higher, 0.629
- U8A A15G G50C C55U C60G A69G — lower, ≤ 0.5
- U7G C34A G44C G51A C62A — lower, ≤ 0.5
- U7G C55U G56C G63U — higher, 0.602
- U7G C24G — higher, 0.619
- U7G C22U C24U U53A — lower, ≤ 0.5
- U7G G10C C33U C60G G67A — lower, ≤ 0.5
- U7G C27A A36C A42U — lower, 0.532
- U8A A36U — lower, 0.559
- U8A A15U C29U G38C — lower, ≤ 0.5
- U7G C11G C34U G41A U54C U64C — lower, ≤ 0.5
- U8A A14G C24G A45C U64A — lower, ≤ 0.5
- U7G G63A A65G — higher, 0.828
- U7G C27G U28G G67A — lower, 0.547
- U8A A15C A21U — lower, ≤ 0.5
- U7G C22G A43U U47A G51A — higher, 0.664
- U7G C49A C61U G67C — lower, ≤ 0.5
- U7G A42C C62U — higher, 0.651
- U7G C27G U28G C66U — lower, ≤ 0.5
- U8A A37C A43U — lower, 0.541
- U7G A40U A69C — higher, 0.731
- U7G A21G U53C A57C A69U — lower, ≤ 0.5
- U7G A20G A21G G38C G50C — lower, ≤ 0.5
- U7G C62A — higher, 0.612
- U7G A20G — higher, 0.872
- U7G A20C — higher, 0.651
- U7G C55A — higher, 0.665
- U7G C55U — higher, 0.855
- U7G U13C A36U G50C U54C — lower, ≤ 0.5
- U7G U59C — higher, 0.871
- U7G — higher, 0.983
- U7G G23A A36U G39C — lower, ≤ 0.5
- U7G A45U — higher, 0.852
- U7G A21C G58C — lower, ≤ 0.5
- U8A A37G A43G U59A — higher, 0.582
- U7G A15G U19C A21G G41A C55A G63C — lower, ≤ 0.5
- U7G C60A A69G — lower, ≤ 0.5
- U7G C22G G50A G67A — lower, ≤ 0.5
- U7G C11U — higher, 0.807
- U7G C11G — higher, 0.692
- U7G G41A G48A — higher, 0.911
- U7G C33A A69G — higher, 0.598
- U8A A40G U64C — higher, 0.623
- U7G C22A U53C — lower, ≤ 0.5
- U7G U13C A57U — lower, ≤ 0.5
- U7G A21C G56A — lower, ≤ 0.5
- U7G C27G U28G U59C — lower, ≤ 0.5
- U7G A43G C46G A69U — lower, ≤ 0.5
- U7G A15G U19C A21G G41A C55A — higher, 0.575
- U7G U32A C61G — lower, ≤ 0.5
- U7C U28A C34U C61U — lower, ≤ 0.5
- U7G A65C — higher, 0.998
- U8A A15U A20U G25C C29A A40C G50A — lower, ≤ 0.5
- U7G U59C A69U — higher, 0.717
- U7G G25C A40U — lower, 0.556
- U7G A36U G63A — lower, 0.532
- U7G U28G — higher, 0.635
- U8A A15G C27A G56A — lower, ≤ 0.5
- U7G C11U G12C C33U C61G C62G — lower, ≤ 0.5
- U8A A40G C49G U54A C55A — lower, ≤ 0.5
- U7G G39C A42G — lower, ≤ 0.5
- U7C U47C — higher, 0.895
- U8A A37G A42U U54C — lower, ≤ 0.5
- U7G C49A — higher, 0.665
- U7G G41C C49G U59G G63A C66U — lower, ≤ 0.5
- U7G A15C G44A — lower, ≤ 0.5
- U7G C11U G12C C33U U64A G68C — lower, ≤ 0.5
- U7G U16C C30A — lower, ≤ 0.5
- U7C U53A — higher, 0.655
- U7G C46U A70G — higher, 0.752
- U8A A20C U35A G38C A69C — lower, 0.535
- U7G C11G C34U G41A C60A C61U G63C C66U — lower, ≤ 0.5
- U7G C46U C60A — lower, ≤ 0.5
- U7G U32C C34G A43U — lower, ≤ 0.5
- U7G A21C G48C C55U G56A — lower, ≤ 0.5
- U7G C30A — higher, 0.721
- U7G C30U — higher, 0.895
- U7G C30G — lower, 0.509
- U7G C61U — higher, 0.78
- U7G G50A — higher, 0.858
- U7G U13C A37U — lower, ≤ 0.5
- U7G A40C — higher, 0.807
- U8A A36U G39A C66U — lower, ≤ 0.5
- U7G C49U A57U — lower, ≤ 0.5
- U7G C27G U32C A36G G63A — lower, ≤ 0.5
- U7G A42C G44C G67C — lower, ≤ 0.5
